Data reported in ChEMBL document CHEMBL1629431, “Synthesis and antitumor activity of some 2, 3-disubstituted quinazolin-4(3H)-ones and 4, 6- disubstituted- 1, 2, 3, 4-tetrahydroquinazolin-2H-ones” (2010).

Experiments:
Assay type in all cases: functional
CCRF-CEM = experiment: Growth inhibition of human CCRF-CEM cells at 10 uM after 48 hrs by coulter counter method; details: read-out: GI
In short: (§1)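 Single high-dose NCI 60-cell-line panel screen across nine tumor subpanels. Test solutions (0.2 mL) were added in duplicate to wells holding 1.8 mL of culture at 6 × 10⁴ cells/mL. Controls got PBS and DMSO at identical dilutions. Incubation was 48 h at 37 °C in humidified 5% CO₂. Cells were diluted 10-fold in saline, Coulter-counted and dilution-corrected. Results were expressed as percent growth inhibition versus control.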

M14 = experiment: Growth inhibition of human M14 cells at 10 uM after 48 hrs by coulter counter method; details: M14, 48 h, read-out: GI; in short: as §1
KM12 = experiment: Growth inhibition of human KM12 cells at 10 uM after 48 hrs by coulter counter method; details: KM12, 48 h, read-out: GI; in short: as §1
OVCAR-8 = experiment: Growth inhibition of human OVCAR8 cells at 10 uM after 48 hrs by coulter counter method; details: OVCAR-8, 48 h, read-out: GI; in short: as §1
NCI-H226 = experiment: Growth inhibition of human NCI-H226 cells at 10 uM after 48 hrs by coulter counter method; details: NCI-H226, 48 h, read-out: GI; in short: as §1
COLO 205 = experiment: Growth inhibition of human COLO205 cells at 10 uM after 48 hrs by coulter counter method; details: COLO 205, 48 h, read-out: GI; in short: as §1
UACC-62 = experiment: Growth inhibition of human UACC62 cells at 10 uM after 48 hrs by coulter counter method; details: UACC-62, 48 h, read-out: GI; in short: as §1
T47D = experiment: Growth inhibition of human T47D cells at 10 uM after 48 hrs by coulter counter method; details: read-out: GI; in short: as §1
MOLT-4 = experiment: Growth inhibition of human MOLT4 cells at 10 uM after 48 hrs by coulter counter method; details: MOLT-4, 48 h, read-out: GI; in short: as §1
NCI-H522 = experiment: Growth inhibition of human NCI-H522 cells at 10 uM after 48 hrs by coulter counter method; details: NCI-H522, 48 h, read-out: GI; in short: as §1
OVCAR-4 = experiment: Growth inhibition of human OVCAR4 cells at 10 uM after 48 hrs by coulter counter method; details: OVCAR-4, 48 h, read-out: GI; in short: as §1
MDA-MB-468 = experiment: Growth inhibition of human MDA-MB-468 cells at 10 uM after 48 hrs by coulter counter method; details: MDA-MB-468, 48 h, read-out: GI; in short: as §1
MCF7 = experiment: Growth inhibition of human MCF7 cells at 10 uM after 48 hrs by coulter counter method; details: MCF7, 48 h, read-out: GI; in short: as §1
HL-60(TB) = experiment: Growth inhibition of human HL-60(TB) cells at 10 uM after 48 hrs by coulter counter method; details: HL-60, 48 h, read-out: GI
In short: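 Part of the NCI 60-cell-line single-high-dose panel. Cells were seeded at 6 × 10⁴ cells/mL with test solution in duplicate wells, alongside PBS/DMSO controls at identical dilutions. Plates were held 48 h at 37 °C in a humidified 5% CO₂ incubator. Cells were then diluted 10-fold in saline and counted by Coulter counter, with counts corrected for dilution. Results are percent growth of treated cells, reported as GI %.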

SR = experiment: Growth inhibition of human SR cells at 10 uM after 48 hrs by coulter counter method; details: read-out: GI; in short: as §1
SK-OV-3 = experiment: Growth inhibition of human SKOV3 cells at 10 uM after 48 hrs by coulter counter method; details: SK-OV-3, 48 h, read-out: GI; in short: as §1
U-251 = experiment: Growth inhibition of human U251 cells at 10 uM after 48 hrs by coulter counter method; details: U-251, 48 h, read-out: GI; in short: as §1
K562 = experiment: Growth inhibition of human K562 cells at 10 uM after 48 hrs by coulter counter method; details: K562, 48 h, read-out: GI; in short: as §1
A549 = experiment: Growth inhibition of human A549 cells at 10 uM after 48 hrs by coulter counter method; details: A549, 48 h, read-out: GI; in short: as §1
CAKI-1 = experiment: Growth inhibition of human Caki1 cells at 10 uM after 48 hrs by coulter counter method; details: CAKI-1, 48 h, read-out: GI; in short: as §1
NCI-H23 = experiment: Growth inhibition of human NCI-H23 cells at 10 uM after 48 hrs by coulter counter method; details: NCI-H23, 48 h, read-out: GI; in short: as §1
SF-268 = experiment: Growth inhibition of human SF268 cells at 10 uM after 48 hrs by coulter counter method; details: SF-268, 48 h, read-out: GI; in short: as §1
HOP-92 = experiment: Growth inhibition of human HOP92 cells at 10 uM after 48 hrs by coulter counter method; details: HOP-92, 48 h, read-out: GI; in short: as §1
SNB-75 = experiment: Growth inhibition of human SNB75 cells at 10 uM after 48 hrs by coulter counter method; details: SNB-75, 48 h, read-out: GI; in short: as §1
786-0 = experiment: Growth inhibition of human 786-0 cells at 10 uM after 48 hrs by coulter counter method; details: 786-0, 48 h, read-out: GI; in short: as §1
SF-539 = experiment: Growth inhibition of human SF539 cells at 10 uM after 48 hrs by coulter counter method; details: SF-539, 48 h, read-out: GI; in short: as §1
PC-3 = experiment: Growth inhibition of human PC3 cells at 10 uM after 48 hrs by coulter counter method; details: PC-3, 48 h, read-out: GI; in short: as §1
SK-MEL-2 = experiment: Growth inhibition of human SK-MEL-2 cells at 10 uM after 48 hrs by coulter counter method; details: SK-MEL-2, 48 h, read-out: GI; in short: as §1
HCT-116 = experiment: Growth inhibition of human HCT116 cells at 10 uM after 48 hrs by coulter counter method; details: HCT-116, 48 h, read-out: GI; in short: as §1
MDA-MB-231 = experiment: Growth inhibition of human MDA-MB-231 cells at 10 uM after 48 hrs by coulter counter method; details: MDA-MB-231, 48 h, read-out: GI; in short: as §1
SN12C = experiment: Growth inhibition of human SN12C cells at 10 uM after 48 hrs by coulter counter method; details: read-out: GI; in short: as §1
UO-31 = experiment: Growth inhibition of human UO31 cells at 10 uM after 48 hrs by coulter counter method; details: UO-31, 48 h, read-out: GI; in short: as §1
IGROV-1 = experiment: Growth inhibition of human IGROV1 cells at 10 uM after 48 hrs by coulter counter method; details: IGROV-1, 48 h, read-out: GI; in short: as §1
[1] = Growth inhibition of human Hs 578T cells at 10 uM after 48 hrs by coulter counter method; details: read-out: GI; in short: as §1
SK-MEL-28 = experiment: Growth inhibition of human SK-MEL-28 cells at 10 uM after 48 hrs by coulter counter method; details: SK-MEL-28, 48 h, read-out: GI; in short: as §1

Row | SMILES | inhibition of growth at 10 µM (CCRF-CEM) [%] | inhibition of growth at 10 µM (M14) [%] | inhibition of growth at 10 µM (KM12) [%] | inhibition of growth at 10 µM (OVCAR-8) [%] | inhibition of growth at 10 µM (NCI-H226) [%] | inhibition of growth at 10 µM (COLO 205) [%] | inhibition of growth at 10 µM (UACC-62) [%] | inhibition of growth at 10 µM (T47D) [%] | inhibition of growth at 10 µM (MOLT-4) [%] | inhibition of growth at 10 µM (NCI-H522) [%] | inhibition of growth at 10 µM (OVCAR-4) [%] | inhibition of growth at 10 µM (MDA-MB-468) [%] | inhibition of growth at 10 µM (MCF7) [%] | inhibition of growth at 10 µM (HL-60(TB)) [%] | inhibition of growth at 10 µM (SR) [%] | inhibition of growth at 10 µM (SK-OV-3) [%] | inhibition of growth at 10 µM (U-251) [%] | inhibition of growth at 10 µM (K562) [%] | inhibition of growth at 10 µM (A549) [%] | inhibition of growth at 10 µM (CAKI-1) [%] | other results
1 | CCn1c(SC)nc2ccccc2c1=O | 49.5 | 30 | 30 | 30 | 30 | 30 | 30 | 30 | 30 | 30 | 30 | 30 | 30 | 34.8 | 30 | 30 | 30 | 30 | 30 | 42.9 | inhibition of growth at 10 µM (NCI-H23): 30%; inhibition of growth at 10 µM (SF-268): 30%; inhibition of growth at 10 µM (HOP-92): 60.8%; inhibition of growth at 10 µM (SNB-75): 30%; inhibition of growth at 10 µM (786-0): 30%; inhibition of growth at 10 µM (SF-539): 30%; inhibition of growth at 10 µM (PC-3): 30%; inhibition of growth at 10 µM (SK-MEL-2): 30%; inhibition of growth at 10 µM (HCT-116): 30%; inhibition of growth at 10 µM (MDA-MB-231): 30%; inhibition of growth at 10 µM (SN12C): 30%; inhibition of growth at 10 µM (UO-31): 30%; inhibition of growth at 10 µM (IGROV-1): 30%; inhibition of growth at 10 µM [1]: 30%; inhibition of growth at 10 µM (SK-MEL-28): 30%
2 | O=c1c2ccccc2nc(Nc2nnc(-c3ccc(Cl)cc3)s2)n1-c1ccccc1 | 30 | 30 | 30 | 30 | 30 | 30 | 30 | 30 | 30 | 31.9 | 30 | 30 | 30 | 30 | 30 | 30 | 30 | 30 | 30 | 30 | inhibition of growth at 10 µM (NCI-H23): 30%; inhibition of growth at 10 µM (SF-268): 30%; inhibition of growth at 10 µM (HOP-92): 30%; inhibition of growth at 10 µM (SNB-75): 30%; inhibition of growth at 10 µM (786-0): 30%; inhibition of growth at 10 µM (SF-539): 30%; inhibition of growth at 10 µM (PC-3): 30%; inhibition of growth at 10 µM (SK-MEL-2): 30%; inhibition of growth at 10 µM (HCT-116): 30%; inhibition of growth at 10 µM (MDA-MB-231): 30%; inhibition of growth at 10 µM (SN12C): 30%; inhibition of growth at 10 µM (UO-31): 30%; inhibition of growth at 10 µM (IGROV-1): 65.9%; inhibition of growth at 10 µM [1]: 30%; inhibition of growth at 10 µM (SK-MEL-28): 30%
